{"source": "ChEMBL document CHEMBL1139257", "about": "“The absolute configuration plays an important role in muscarinic activity of BGT-A and its analogs” (Bioorg Med Chem, 2008)", "key": {"Cavia porcellus [1]": {"organism": "Cavia porcellus", "assay": "(§1) Antagonist activity at guinea pig mAChR assessed as inhibition of carbachol-induced iris muscle contraction", "assay_type": "functional, tissue-based", "summary_of_the_method": "(§2)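 pA2 values derived by Arunlakshana–Schild analysis of contraction responses; data as means SEM.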"}, "[2]": {"assay": "Displacement of [3H]NMS from mAChR in SD rat submandibulary gland by rapid filtration technique", "summary_of_the_method": "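Membranes from male SD rat (220–240 g) submandibulary glands, homogenised in ice-cold 0.32 M sucrose/50 mM Tris pH 7.4, spun at 1000g then 20,000g, at 4 °C. Membranes (0.1 mg protein) incubated at 37 °C with [3H]NMS and increasing compound concentrations in Tris buffer. Filtered through glass fibre, washed three times. Run in duplicate. IC50 by curve fit, Ki by Cheng–Prusoff.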"}, "Oryctolagus cuniculus [3]": {"organism": "Oryctolagus cuniculus", "assay": "Mydriatic effect in rabbit assessed as change in pupil diameter under constant light at 0.02 M after 10 mins", "assay_type": "functional", "summary_of_the_method": "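Rabbits (2.5–3.0 kg, either sex), randomised into groups of five. 0.05 ml agent dropped into left eye, right eye as control reference. Left pupil diameter (mm) read under constant light before and 10 min after dosing. Significance by Student's t-test, P < 0.05.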"}, "[4]": {"assay": "(§3) Agonist activity at guinea pig mAChR assessed as stimulation of carbachol-induced iris muscle contraction", "assay_type": "functional, tissue-based, Cavia porcellus", "summary_of_the_method": "(§4)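 Iris contraction assay: EC50 (agonist concentration giving half-maximal response) and log concentration–response slopes obtained by nonlinear sigmoidal dose–response logistic curve fitting. Data given as means SEM; significance by Student's t-test, P < 0.05.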"}, "[5]": {"assay": "Agonist activity at guinea pig mAChR assessed as stimulation of carbachol-induced iris muscle contraction relative to carbachol", "assay_type": "functional", "conditions": "Cavia porcellus"}, "Cavia porcellus [6]": {"organism": "Cavia porcellus", "assay": "as §3", "assay_type": "functional, tissue-based", "summary_of_the_method": "as §4"}, "Oryctolagus cuniculus [7]": {"organism": "Oryctolagus cuniculus", "assay": "Myotic effect in rabbit assessed as change in pupil diameter under constant light at 0.02 M after 10 mins", "assay_type": "functional", "summary_of_the_method": "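Twenty healthy rabbits (2.5–3.0 kg, either sex) were randomised into four groups of five. Left pupil diameter (mm) was read under constant light before and 10 min after 0.05 ml agent was dropped in; the right eye served as control reference. Significance by Student's t-test, P < 0.05.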"}, "[8]": {"assay": "as §1", "assay_type": "functional, tissue-based, Cavia porcellus", "summary_of_the_method": "as §2"}}, "note": "Calls of active or inactive are those of the source. The calls are words filed in the database; no cut-off is given here."}
{"smiles": "CC(=O)O[C@@H]1CC2C[C@H](OC(=O)c3ccc(Cl)cc3)CC1N2C", "note": "(some centres undefined)", "values": [{"measurement": "Activity", "setting": "Cavia porcellus [1]", "value": "inactive"}, {"measurement": "Ki", "setting": "[2]", "value": 73, "unit": "µM"}, {"measurement": "Activity", "setting": "Oryctolagus cuniculus [3]", "value": 3, "unit": "%"}]}
{"smiles": "C[N+](C)(C)CCOC(N)=O.[Cl-]", "note": "[CARBACHOL]", "values": [{"measurement": "pEC50", "setting": "[4]", "value": 6.57}, {"measurement": "Emax", "setting": "[5]", "value": 100, "unit": "%"}]}
{"smiles": "CC(=O)O[C@H]1CC2C[C@@H](OS(=O)(=O)c3ccccc3)CC1N2C", "note": "(some centres undefined)", "values": [{"measurement": "pEC50", "setting": "[4]", "value": 6.06}, {"measurement": "Activity", "setting": "Cavia porcellus [6]", "value": "Dose-dependent effect"}, {"measurement": "Emax", "setting": "[5]", "value": 87.1, "unit": "%"}, {"measurement": "Ki", "setting": "[2]", "value": 0.04, "unit": "µM"}, {"measurement": "Activity", "setting": "Oryctolagus cuniculus [7]", "value": 44, "unit": "%"}]}
{"smiles": "CC(=O)O[C@@H]1CC2C[C@H](OC(=O)c3ccc([N+](=O)[O-])cc3)CC1N2C", "note": "(some centres undefined)", "values": [{"measurement": "Activity", "setting": "Cavia porcellus [1]", "value": "inactive"}, {"measurement": "Ki", "setting": "[2]", "value": 450, "unit": "µM"}, {"measurement": "Activity", "setting": "Oryctolagus cuniculus [3]", "value": 3.7, "unit": "%"}]}
{"smiles": "CC(=O)O[C@@H]1CC2C[C@H](OS(=O)(=O)c3ccccc3)CC1N2C", "note": "(some centres undefined)", "values": [{"measurement": "Activity", "setting": "Oryctolagus cuniculus [7]", "value": 4.7, "unit": "%"}]}
{"smiles": "CC(=O)O[C@H]1CC2C[C@@H](OC(=O)c3ccc([N+](=O)[O-])cc3)CC1N2C", "note": "(some centres undefined)", "values": [{"measurement": "pA2", "setting": "[8]", "value": 6.11}, {"measurement": "Ki", "setting": "[2]", "value": 3.7, "unit": "µM"}, {"measurement": "Activity", "setting": "Oryctolagus cuniculus [3]", "value": 35.1, "unit": "%"}]}
{"smiles": "CC(=O)O[C@H]1CC2C[C@@H](OC(=O)c3ccc(Cl)cc3)CC1N2C", "note": "(some centres undefined)", "values": [{"measurement": "Ki", "setting": "[2]", "value": 9, "unit": "µM"}, {"measurement": "Activity", "setting": "Oryctolagus cuniculus [3]", "value": 32.2, "unit": "%"}]}
